These results are taken from ChEMBL document CHEMBL1629545, “A morpholino oligomer targeting highly conserved internal ribosome entry site sequence is able to inhibit multiple species of picornavirus” (Antimicrob Agents Chemother, 2008).

The subject of data set [1] is HeLa. The data set is described as follows: Cytotoxicity against human HeLa cells 10 uM after 24 hrs by MTS assay. The data set is classed as cell-based. Summed up: (§1)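 HeLa cells at ~80% confluence, uninfected, exposed to 1–100 μM PPMO or water (mock) in serum-free DMEM-F-12 (1:1) for 24 h. MTS reagent was added for 4 h and absorbance read at 492 nm. Viability was expressed as percent of water-treated cells (set to 100%), averaged over 12 wells.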

Data set [2] has as its system HeLa. The data set is described as follows: Cytotoxicity against human HeLa cells at 10 uM by MTS assay. The data set is classed as cell-based. Summed up: as §1
In general terms: Tetrazolium dyes change colour on reduction, which living cells bring about.

Data set [3] concerns HeLa. The data set is described as follows: Cytotoxicity against human HeLa cells at 10 uM after 48 hrs by MTS assay. Format: cell-based. Summed up: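 Time-course viability: uninfected HeLa cells were kept in 10 μM PPMO in DMEM-F-12 and assayed at time points from 10 to 69 h after treatment began. Read-out was the MTS reagent for 4 h with absorbance at 492 nm. Results are given as percent of water-mock cells, each point the mean of 12 wells.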

For another data set, the system named is Poliovirus 1. Kind of data set: Antiviral activity against Human poliovirus type 1 infected in Human HeLa cell assessed as inhibition of translation at 10 ug/ml by luciferase reporter gene assay. Format: functional, organism-based. Summed up:
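In-cell translation control: HeLa cells electroporated with 20 μg PV1-Luc replicon RNA were placed in medium with 10 μg/ml puromycin at 37°C in 5% CO2. Luciferase in lysates was read by luminometer at hourly time points after transfection. Two experiments were averaged.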
Background: A reporter such as luciferase makes a cellular process visible.

In a further data set the test system is Vero. The data set is described as follows: Cytotoxicity against African green monkey Vero cells at 10 uM after 24 hrs by MTS assay. The data set is classed as cell-based. As to conditions: chlorocebus sabaeus.
Another data set relates to SK-N-MC. The data set is described as follows: Cytotoxicity against human SK-N-MC cell at 10 uM after 24 hrs by MTS assay. Format: cell-based.

Activity calls are given as the source filed them. No cut-off for these calls is given here.

With `Cc1cn([C@H]2CN(P(=O)(OC[C@@H]3CN(P(=O)(OC[C@@H]4CN(P(=O)(OC[C@@H]5CNC[C@H](n6ccc(N)nc6=O)O5)N(C)C)C[C@H](n5cnc6c(N)ncnc65)O4)N(C)C)C[C@H](n4ccc(N)nc4=O)O3)N(C)C)C[C@@H](COP(=O)(N(C)C)N3C[C@@H](COP(=O)(N(C)C)N4C[C@@H](COP(=O)(N(C)C)N5C[C@@H](COP(=O)(N(C)C)N6C[C@@H](COP(=O)(N(C)C)N7C[C@@H](COP(=O)(N(C)C)N8C[C@@H](COP(=O)(N(C)C)N9C[C@@H](COP(=O)(N(C)C)N%10C[C@@H](COP(=O)(N(C)C)N%11C[C@@H](COP(=O)(N(C)C)N%12C[C@@H](COP(=O)(N(C)C)N%13C[C@@H](COP(=O)(N(C)C)N%14C[C@@H](COP(=O)(N(C)C)N%15C[C@@H](COP(=O)(N(C)C)N%16C[C@@H](COP(=O)(N(C)C)N%17C[C@@H](COP(=O)(N(C)C)N%18C[C@@H](COP(=O)(N(C)C)N%19C[C@@H](COP(=O)(N(C)C)N%20C[C@@H](COP(=O)(N(C)C)N%21C[C@@H](COP(=O)(N(C)C)N%22C[C@@H](COP(=O)(N(C)C)N%23CCN(C(=O)CCNC(=O)CCCCCNC(=O)[C@H](CCCNC(=N)N)NC(=O)CCCCCNC(=O)[C@H](CCCNC(=N)N)NC(=O)[C@H](CCCNC(=N)N)NC(=O)CCCCCNC(=O)[C@H](CCCNC(=N)N)NC(=O)[C@H](CCCNC(=N)N)NC(=O)CCCCCNC(=O)[C@H](CCCNC(=N)N)NC(=O)[C@H](CCCNC(=N)N)NC(=O)CCCCCNC(=O)[C@@H](N)CCCNC(=N)N)CC%23)O[C@@H](n%23ccc(N)nc%23=O)C%22)O[C@@H](n%22cnc%23c(N)ncnc%23%22)C%21)O[C@@H](n%21cnc%22c(N)ncnc%22%21)C%20)O[C@@H](n%20ccc(N)nc%20=O)C%19)O[C@@H](n%19cnc%20c(=O)[nH]c(N)nc%20%19)C%18)O[C@@H](n%18ccc(N)nc%18=O)C%17)O[C@@H](n%17cnc%18c(N)ncnc%18%17)C%16)O[C@@H](n%16cnc%17c(=O)[nH]c(N)nc%17%16)C%15)O[C@@H](n%15ccc(N)nc%15=O)C%14)O[C@@H](n%14ccc(N)nc%14=O)C%13)O[C@@H](n%13cc(C)c(=O)[nH]c%13=O)C%12)O[C@@H](n%12cnc%13c(=O)[nH]c(N)nc%13%12)C%11)O[C@@H](n%11cnc%12c(=O)[nH]c(N)nc%12%11)C%10)O[C@@H](n%10cnc%11c(N)ncnc%11%10)C9)O[C@@H](n9ccc(N)nc9=O)C8)O[C@@H](n8ccc(N)nc8=O)C7)O[C@@H](n7cnc8c(N)ncnc87)C6)O[C@@H](n6ccc(N)nc6=O)C5)O[C@@H](n5ccc(N)nc5=O)C4)O[C@@H](n4cnc5c(=O)[nH]c(N)nc54)C3)O2)c(=O)[nH]c1=O` (stereo partly specified), the Activity result with HeLa [1] was “Toxic”; in the data set on HeLa [2], “Non-toxic”; with HeLa [3] it was “Toxic”; with Vero, “Non-toxic”; with SK-N-MC, “Non-toxic”. Besides, in the data set on Poliovirus 1, the result was inactive.
